4 compounds from ChEMBL document CHEMBL1157313, “Metabolites from the marine-derived fungus Chromocleista sp. isolated from a deep-water sediment sample collected in the Gulf of Mexico” (2006) can be followed below.

The term MIC denotes the lowest concentration that inhibits growth of the organism. A high value points to weaker potency.

≈ marks a conversion by molar mass, not a printed value. Calls of active or inactive are those of the source. No cut-off for these calls is given here.

One test relates to P388. In words: Cytotoxicity against mouse P388 cells at 5 ug/mL after 45 hrs by MTT assay. Format: functional, cell-based. Summed up:
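Murine leukemia cells incubated 45 h with compound at 5 µg/mL in 96-well plates; cytotoxicity read spectrophotometrically using MTT.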

The subject of a further test is NCI/ADR-RES. Briefly: Cytotoxicity against human NCI-ADR-RES cells at 5 ug/mL after 72 hrs by MTT assay. The class given is functional, cell-based. In short, it runs like this: (§1)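 Cells exposed to compound at 5 µg/mL for 72 h in 96-well format; viability read spectrophotometrically with MTT.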
(In general: Tetrazolium assays rely on reduction of a dye to a coloured formazan, in cell work by metabolically active cells.)

The next test relates to PANC-1. In words: Cytotoxicity against human PANC1 cells at 5 ug/mL after 72 hrs by MTT assay. Format: functional, cell-based. Summed up: as §1
The subject of another test is Staphylococcus aureus. In words: Antibacterial activity against Staphylococcus aureus ATCC 29213 at 50 ug/mL after 18 hrs by broth microdilution technique. Format: functional, organism-based. Summed up:
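MIC by standard broth microdilution in cation-supplemented Mueller-Hinton broth; plates incubated 18 h at 37 °C; tested at 50 µg/mL.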
On the technique in general: Dilution methods test growth across graded concentrations, often in twofold steps.

Test [1] concerns Candida albicans. In words: Antifungal activity against Candida albicans ATCC 44506 up to 50 ug/mL after 18 hrs by broth microdilution method. The class given is functional, organism-based. In short, it runs like this:
(§2)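 MIC by standard broth microdilution with Sabouraud dextrose broth as growth medium; plates incubated 18 h at 37 °C.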

The next test concerns A549. In words: Cytotoxicity against human A549 cells at 5 ug/mL after 72 hrs by MTT assay. The class given is functional, cell-based. In short, it runs like this:
as §1

For test [2], the system named is Candida albicans. Briefly: Antifungal activity against Candida albicans ATCC 44506 after 18 hrs by broth microdilution method. Format: functional. Conditions: ATCC 44506, 18 h. In short, it runs like this: as §2

For `O=C1[C@H](Cc2ccccc2)NC(=O)[C@]2(O)CCCN12`, the outcome with P388, with NCI/ADR-RES, in the test with PANC-1, with Staphylococcus aureus, in the test with Candida albicans [1] and with A549 was inactive.

For `O=C1C(O)=C(c2ccc(O)cc2)[C@@H]2CCCN12`, the outcome in the test on P388, with NCI/ADR-RES, in the test with PANC-1, in the test with Staphylococcus aureus and with A549 was inactive. The compound also showed an MIC with Candida albicans [2] of 25 µg/mL (≈ 108 µM).

Turning to `O=C1[C@H](Cc2ccccc2)NC(=O)[C@@]2(O)CCCN12`, the outcome with P388, in the test on NCI/ADR-RES, in the test with PANC-1, in the test on Staphylococcus aureus, with Candida albicans [1] and in the test on A549 was inactive.

Regarding `O=C1N[C@@H](Cc2ccccc2)C(=O)N2CCC=C12`, the result with P388, with NCI/ADR-RES, with PANC-1, with Staphylococcus aureus, with Candida albicans [1] and in the test on A549 was inactive.
